ChEMBL document CHEMBL3784974, “Design and Structural Characterization of Potent and Selective Inhibitors of Phosphatidylinositol 4 Kinase IIIβ” (J Med Chem, 2016)

Columns and labels:
[1] = Inhibition of GST-tagged recombinant human full length PI4K3beta expressed in insect cells preincubated for 15 mins followed by addition of cold ATP/gamma32P-ATP measured after 30 mins in presence of MgCl2
How it was run: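 Membrane-capture radiometric assay. Purchased enzyme, final 2.5 nM. Enzyme preincubated 15 min with inhibitor (diluted in 10% DMSO), then 30 min reaction. Final: 20 mM Bis-Tris propane pH 7.5, 10 mM MgCl2, 0.075 mM Triton X-100, 0.5 mM EGTA, 1 mM DTT, 100 µM PI in PI:DOPS:DOPC, 500 ng/µL BSA, 2% DMSO, 10 µM ATP, 1 uCi γ32P-ATP. Product spotted on nitrocellulose, washed in 1M NaCl/1% phosphoric acid, phosphorimaged.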

[2] = Cytotoxicity against human Huh7.5 cells after 3 days by presto blue assay; assay type: cell-based, Huh-7
How it was run: (§1)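 Huh7.5 cells stably infected with J6/JFH1-GLuc, kept in DMEM/10% FBS, glutamine, NEAA, pen/strep at 37 °C, 5% CO2. 10,000 cells/well; serially diluted compound added 1 h after plating; 3-day incubation. Replication read as Gaussia luciferase activity in supernatant; viability by Presto Blue.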

[3] = molecular target: T1, Phosphatidylinositol 4,5-bisphosphate 3-kinase catalytic subunit delta isoform (Homo sapiens, UniProt O00329); assay: Inhibition of histidine-tagged recombinant human full length PI3Kdelta expressed in baculovirus preincubated for 15 mins followed by addition of cold ATP/gamma32P-ATP measured after 20 mins in presence of MgCl2
T1 sequence (O00329 whole entry): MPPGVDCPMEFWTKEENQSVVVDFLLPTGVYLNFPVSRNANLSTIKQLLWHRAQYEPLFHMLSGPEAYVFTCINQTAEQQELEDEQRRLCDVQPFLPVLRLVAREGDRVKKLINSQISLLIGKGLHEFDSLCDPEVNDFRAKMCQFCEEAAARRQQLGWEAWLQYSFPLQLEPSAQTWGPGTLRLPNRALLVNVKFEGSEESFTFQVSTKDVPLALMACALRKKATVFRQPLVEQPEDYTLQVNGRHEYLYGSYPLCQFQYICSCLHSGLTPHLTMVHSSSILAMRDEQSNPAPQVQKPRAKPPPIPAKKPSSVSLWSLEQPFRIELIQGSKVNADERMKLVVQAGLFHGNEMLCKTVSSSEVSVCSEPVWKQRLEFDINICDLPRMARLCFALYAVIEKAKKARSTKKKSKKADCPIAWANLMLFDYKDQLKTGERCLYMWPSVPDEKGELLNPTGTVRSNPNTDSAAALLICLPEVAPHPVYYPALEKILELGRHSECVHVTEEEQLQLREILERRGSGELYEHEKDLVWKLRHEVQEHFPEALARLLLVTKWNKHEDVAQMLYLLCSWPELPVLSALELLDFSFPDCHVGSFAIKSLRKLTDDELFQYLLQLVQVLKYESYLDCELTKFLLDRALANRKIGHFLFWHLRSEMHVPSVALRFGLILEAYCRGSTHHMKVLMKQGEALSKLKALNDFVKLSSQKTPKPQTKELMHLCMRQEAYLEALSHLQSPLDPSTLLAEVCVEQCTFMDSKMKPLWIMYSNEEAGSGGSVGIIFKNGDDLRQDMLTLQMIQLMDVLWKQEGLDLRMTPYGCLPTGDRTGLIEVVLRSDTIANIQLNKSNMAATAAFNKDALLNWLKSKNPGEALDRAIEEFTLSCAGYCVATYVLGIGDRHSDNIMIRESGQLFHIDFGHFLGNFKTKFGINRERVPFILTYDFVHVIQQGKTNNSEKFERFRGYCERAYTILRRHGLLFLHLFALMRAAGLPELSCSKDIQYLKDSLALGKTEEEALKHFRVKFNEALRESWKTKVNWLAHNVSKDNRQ
How it was run: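 Final: 50 mM HEPES pH 7.5, 100 mM NaCl, 0.03% CHAPS, 10 mM MgCl2, 1 mM EGTA, 2 mM DTT, 80 µM PIP2 (PIP2:DOPS:DOPC), 500 ng/µL BSA, 2% DMSO, 10 µM ATP, 2.5 uCi γ32P-ATP. Nitrocellulose capture, phosphorimaging.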

Hepatitis C virus = assay: Antiviral activity against HCV genotype 2a J6/JFH1 infected in human Huh7.5 cells after 3 days by gaussia luciferase assay; assay type: functional, organism-based, Hepacivirus hominis; settings: subtype 2a J6/JFH1, Huh-7, 72 h; how it was run: as §1
[4] = molecular target: T2, Phosphatidylinositol 4,5-bisphosphate 3-kinase catalytic subunit gamma isoform (Homo sapiens, UniProt P48736); assay: Inhibition of histidine-tagged recombinant human full length PI3Kgamma expressed in insect cells preincubated for 15 mins followed by addition of cold ATP/gamma32P-ATP measured after 15 mins in presence of MgCl2
Target sequence in this assay (P48736 whole entry, canonical isoform): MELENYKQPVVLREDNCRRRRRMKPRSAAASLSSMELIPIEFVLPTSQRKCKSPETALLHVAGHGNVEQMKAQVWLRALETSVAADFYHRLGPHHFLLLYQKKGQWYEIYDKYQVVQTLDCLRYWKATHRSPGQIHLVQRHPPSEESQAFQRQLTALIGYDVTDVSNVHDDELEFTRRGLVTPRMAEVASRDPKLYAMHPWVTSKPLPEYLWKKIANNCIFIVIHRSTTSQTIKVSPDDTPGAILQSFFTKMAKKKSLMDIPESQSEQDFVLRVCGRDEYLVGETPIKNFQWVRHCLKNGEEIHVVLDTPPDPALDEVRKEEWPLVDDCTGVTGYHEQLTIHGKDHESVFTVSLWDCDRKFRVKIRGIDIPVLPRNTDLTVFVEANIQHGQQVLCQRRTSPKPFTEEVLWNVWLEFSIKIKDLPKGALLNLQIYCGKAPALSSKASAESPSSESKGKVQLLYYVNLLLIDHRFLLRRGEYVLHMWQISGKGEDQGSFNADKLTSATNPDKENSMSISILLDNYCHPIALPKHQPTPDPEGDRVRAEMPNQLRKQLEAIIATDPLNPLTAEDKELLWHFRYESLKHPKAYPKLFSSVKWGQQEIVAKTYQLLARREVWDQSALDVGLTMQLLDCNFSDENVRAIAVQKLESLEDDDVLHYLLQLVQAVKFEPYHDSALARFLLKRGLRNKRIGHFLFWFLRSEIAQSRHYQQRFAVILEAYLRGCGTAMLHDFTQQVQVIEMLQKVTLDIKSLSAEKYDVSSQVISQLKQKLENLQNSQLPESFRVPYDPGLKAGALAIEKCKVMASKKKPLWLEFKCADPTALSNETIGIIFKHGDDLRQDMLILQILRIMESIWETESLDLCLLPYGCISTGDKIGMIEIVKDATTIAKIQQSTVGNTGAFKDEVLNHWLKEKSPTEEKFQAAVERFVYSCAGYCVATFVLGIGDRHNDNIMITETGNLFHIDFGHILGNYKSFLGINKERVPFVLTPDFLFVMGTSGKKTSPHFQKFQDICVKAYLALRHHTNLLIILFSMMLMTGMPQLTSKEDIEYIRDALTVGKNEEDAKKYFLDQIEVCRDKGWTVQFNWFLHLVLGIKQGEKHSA

[5] = molecular target: T3, Phosphatidylinositol 3-kinase catalytic subunit type 3 (Homo sapiens, UniProt Q8NEB9); assay: Inhibition of GST-tagged recombinant human full length VPS34 expressed in baculovirus preincubated for 15 mins followed by addition of cold ATP/gamma32P-ATP measured after 1 hr in presence of MnCl2
How it was run: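 Radiometric membrane-capture assay, 10 nM purchased vps34, 15 min preincubation with inhibitor, then 1 h reaction. Final: 50 mM HEPES pH 7.5, 0.1% CHAPS, 2mM MnCl2, 1 mM EGTA, 2 mM DTT, 100 µM PI in PI:DOPS:DOPC, 500 ng/µL BSA, 2% DMSO, 10 µM ATP, 2.5 uCi γ32P-ATP; spots washed, phosphorimaged.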

[6] = molecular target: T2, Phosphatidylinositol 4,5-bisphosphate 3-kinase catalytic subunit gamma isoform; assay: Inhibition of histidine-tagged recombinant human full length PI3Kgamma expressed in insect cells at 50 uM preincubated for 15 mins followed by addition of cold ATP/gamma32P-ATP measured after 15 mins in presence of MgCl2
Target sequence in this assay (P48736 whole entry, looked up, canonical isoform): as the sequence (P48736 whole entry, canonical isoform) above

[7] = molecular target: T3, Phosphatidylinositol 3-kinase catalytic subunit type 3; assay: Inhibition of GST-tagged recombinant human full length VPS34 expressed in baculovirus at 50 uM preincubated for 15 mins followed by addition of cold ATP/gamma32P-ATP measured after 1 hr in presence of MnCl2
[8] = molecular target: T4, Phosphatidylinositol 4,5-bisphosphate 3-kinase catalytic subunit delta isoform (Homo sapiens) (UniProt O00329); assay: Inhibition of histidine-tagged recombinant human full length PI3Kdelta expressed in baculovirus at 50 uM preincubated for 15 mins followed by addition of cold ATP/gamma32P-ATP measured after 20 mins in presence of MgCl2
T4 sequence (whole entry): T1 sequence (O00329 whole entry)

T3 sequence (Q8NEB9 whole entry): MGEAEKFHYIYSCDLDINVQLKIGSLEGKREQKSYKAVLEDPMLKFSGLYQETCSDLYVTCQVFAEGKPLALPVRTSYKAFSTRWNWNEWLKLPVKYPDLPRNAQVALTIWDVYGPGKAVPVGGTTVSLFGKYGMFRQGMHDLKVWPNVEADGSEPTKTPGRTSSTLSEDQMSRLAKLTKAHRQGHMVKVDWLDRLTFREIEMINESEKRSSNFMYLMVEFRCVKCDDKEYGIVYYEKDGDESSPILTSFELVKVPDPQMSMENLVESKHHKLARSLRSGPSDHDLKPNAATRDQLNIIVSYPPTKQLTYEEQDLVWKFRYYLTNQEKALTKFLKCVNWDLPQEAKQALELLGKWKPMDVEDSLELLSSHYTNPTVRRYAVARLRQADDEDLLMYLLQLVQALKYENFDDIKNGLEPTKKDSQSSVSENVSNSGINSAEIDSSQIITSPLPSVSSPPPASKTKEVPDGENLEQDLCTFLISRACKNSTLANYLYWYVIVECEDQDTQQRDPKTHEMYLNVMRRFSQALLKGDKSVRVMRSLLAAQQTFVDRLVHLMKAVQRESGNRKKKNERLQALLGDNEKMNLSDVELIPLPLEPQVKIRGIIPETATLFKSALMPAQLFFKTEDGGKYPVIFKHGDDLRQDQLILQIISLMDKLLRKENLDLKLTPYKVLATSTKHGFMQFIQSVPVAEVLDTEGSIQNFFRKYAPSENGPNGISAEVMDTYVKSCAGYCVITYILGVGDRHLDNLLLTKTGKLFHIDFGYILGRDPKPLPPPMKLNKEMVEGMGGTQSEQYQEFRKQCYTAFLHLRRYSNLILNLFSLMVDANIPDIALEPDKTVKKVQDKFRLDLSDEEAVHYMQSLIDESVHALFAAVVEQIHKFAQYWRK

IC50 [3] [nM]	IC50 (Hepatitis C virus) [nM]	IC50 [4] [nM]	IC50 [5] [nM]	inhibition [6] [%]	inhibition [7] [%]	inhibition [8] [%]	Compound	IC50 [1] [nM]	CC50 at 72 h [2] [nM]
340	4400	1500	> 50000	–	–	–	Cc1nc(NC(=O)C2CCCC2)sc1-c1ccc(Cl)c(S(=O)(=O)NCCO)c1	16	20000
–	4800	–	307	–	–	–	CC(=O)/N=c1/[nH]c(C)c(-c2ccc(Cl)c(S(=O)(=O)NCCO)c2)s1	17	10000
223	29000	181	> 50000	–	–	–	COc1ccc(-c2sc(NC(C)=O)nc2C)cc1S(=O)(=O)NCCO	4.4	42000
4.9	570	5	32	–	–	–	CC(=O)Nc1nc(C)c(-c2ccc(Cl)c(S(=O)(=O)Nc3ccc(O)cc3)c2)s1	4.2	7000
1570	6800	3700	> 50000	–	–	–	Cc1nc(NC(=O)C(C)(C)C)sc1-c1ccc(Cl)c(S(=O)(=O)NCCO)c1	5.5	33000
29	5900	31	245	–	–	–	CC(=O)Nc1nc(C)c(-c2ccc(Cl)c(S(=O)(=O)Nc3ccc(F)cc3)c2)s1	23	13000
–	17000	> 50000	> 50000	< 20	< 20	< 50	COc1ccc(-c2sc(NC(=O)C(C)(C)C)nc2C)cc1S(=O)(=O)NCCO	36	> 40000
33	3000	21	146	–	–	–	CC(=O)Nc1nc(C)c(-c2ccc(Br)c(S(=O)(=O)NCCO)c2)s1	5.3	5500
